Measured values from ChEMBL document CHEMBL4376826 (J Med Chem, 2020).
Values after ≈ are worked out from the molar mass of the structure shown.

Key:
[1] = Half life in human hepatocytes; type: ADME, cell-based, Hepatocyte
Outline: (§1)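 Metabolic stability of the dihydrodiols measured in vitro with mouse and human liver S9 fractions and with mouse and human hepatocytes; half-life from substrate depletion.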

[2] = Intrinsic clearance in human liver S9 fraction; type: ADME, subcellular; conditions: read-out: CLH
[3] = Inhibition of adenosine transporter (unknown origin); type: ADME, Homo sapiens
[4] = Half life in human liver S9 fraction; type: ADME, subcellular; outline: as §1
[5] = target: T1, Amine oxidase [flavin-containing] B (Homo sapiens, UniProt P27338); assay: Inhibition of monoamino oxidase B (unknown origin)
T1 sequence (P27338 whole entry): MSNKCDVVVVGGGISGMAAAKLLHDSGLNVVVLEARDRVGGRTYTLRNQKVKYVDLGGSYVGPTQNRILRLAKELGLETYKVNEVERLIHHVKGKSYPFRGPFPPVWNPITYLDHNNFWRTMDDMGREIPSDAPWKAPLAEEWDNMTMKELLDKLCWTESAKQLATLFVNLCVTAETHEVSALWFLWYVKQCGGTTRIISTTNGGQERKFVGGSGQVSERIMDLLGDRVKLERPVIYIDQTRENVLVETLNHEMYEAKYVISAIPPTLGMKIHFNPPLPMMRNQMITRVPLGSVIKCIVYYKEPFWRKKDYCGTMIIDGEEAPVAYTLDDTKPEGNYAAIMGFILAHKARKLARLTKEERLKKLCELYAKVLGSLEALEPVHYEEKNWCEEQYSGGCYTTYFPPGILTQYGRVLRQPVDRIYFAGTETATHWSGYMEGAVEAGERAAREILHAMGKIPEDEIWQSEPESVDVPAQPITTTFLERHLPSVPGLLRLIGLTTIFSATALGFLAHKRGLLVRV

[6] = Intrinsic clearance in mouse liver S9 fraction; type: ADME, subcellular; conditions: read-out: CLH
[7] = target: UDP-glucuronosyltransferase 1A4 (Homo sapiens, UniProt P22310); assay: Drug metabolism assessed as human UGT1A4-mediated metabolism by measuring intrinsic clearance; type: ADME; conditions: recombinant enzyme
Sequence of UDP-glucuronosyltransferase 1A4 (P22310 whole entry): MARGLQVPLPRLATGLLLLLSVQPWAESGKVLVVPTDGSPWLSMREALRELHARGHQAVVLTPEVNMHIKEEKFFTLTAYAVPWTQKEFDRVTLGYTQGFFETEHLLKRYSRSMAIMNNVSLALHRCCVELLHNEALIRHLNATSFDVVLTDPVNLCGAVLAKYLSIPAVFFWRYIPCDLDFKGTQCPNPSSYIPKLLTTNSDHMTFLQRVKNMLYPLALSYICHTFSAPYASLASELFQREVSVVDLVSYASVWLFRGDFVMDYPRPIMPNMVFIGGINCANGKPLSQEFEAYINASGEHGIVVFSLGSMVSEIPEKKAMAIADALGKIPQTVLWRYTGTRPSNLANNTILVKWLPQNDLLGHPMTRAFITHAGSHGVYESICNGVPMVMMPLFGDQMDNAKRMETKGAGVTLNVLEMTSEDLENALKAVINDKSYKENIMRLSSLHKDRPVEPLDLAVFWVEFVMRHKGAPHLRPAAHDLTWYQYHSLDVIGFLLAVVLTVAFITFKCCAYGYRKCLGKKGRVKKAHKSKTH

[8] = target: UGT1A9 (Homo sapiens, UniProt O60656); assay: Inhibition of human UGT1A9 assessed as residual enzyme activity at 10 uM relative to control; type: ADME; conditions: read-out: Activity
Sequence of UGT1A9 (O60656 whole entry): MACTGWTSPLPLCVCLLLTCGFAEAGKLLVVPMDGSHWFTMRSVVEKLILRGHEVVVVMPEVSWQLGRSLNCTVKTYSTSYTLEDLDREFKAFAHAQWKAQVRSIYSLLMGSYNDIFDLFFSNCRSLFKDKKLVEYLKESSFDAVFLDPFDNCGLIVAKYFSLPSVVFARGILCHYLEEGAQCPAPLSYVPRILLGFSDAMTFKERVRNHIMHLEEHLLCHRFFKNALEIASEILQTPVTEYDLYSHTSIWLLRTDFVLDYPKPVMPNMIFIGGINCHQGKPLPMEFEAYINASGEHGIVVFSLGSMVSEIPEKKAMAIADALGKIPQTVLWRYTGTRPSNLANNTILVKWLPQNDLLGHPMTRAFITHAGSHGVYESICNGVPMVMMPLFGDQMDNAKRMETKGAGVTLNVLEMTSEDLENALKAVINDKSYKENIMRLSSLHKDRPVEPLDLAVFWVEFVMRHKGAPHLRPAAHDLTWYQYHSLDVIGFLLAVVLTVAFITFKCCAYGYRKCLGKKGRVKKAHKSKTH

[9] = Half life in mouse liver S9 fraction; type: ADME, subcellular; outline: as §1
[10] = Retention time in beta-naphthoflavone/phenobarbital-induced rat liver S9 fraction at 100 ug/ml in presence of NADPH measured after 4 hrs by UV-Vis spectroscopy; type: ADME, subcellular; conditions: s9, 4 h
[11] = Drug level in beta-naphthoflavone/phenobarbital-induced rat liver S9 fraction treated with 100 ug/ml Ezutromid-1 assessed as compound formation in presence of NADPH measured after 4 hrs by UV-Vis spectroscopy; type: ADME, subcellular; conditions: s9, 4 h
[12] = Kinetic aqueous solubility of the compound; type: physicochemical; conditions: buffer; read-out: Kinetic_solubility
[13] = target: Solute carrier organic anion transporter family member 1B3 (Homo sapiens, UniProt Q9NPD5); assay: Inhibition of OATP1B3 (unknown origin); type: ADME
Sequence of Solute carrier organic anion transporter family member 1B3 (Q9NPD5 whole entry): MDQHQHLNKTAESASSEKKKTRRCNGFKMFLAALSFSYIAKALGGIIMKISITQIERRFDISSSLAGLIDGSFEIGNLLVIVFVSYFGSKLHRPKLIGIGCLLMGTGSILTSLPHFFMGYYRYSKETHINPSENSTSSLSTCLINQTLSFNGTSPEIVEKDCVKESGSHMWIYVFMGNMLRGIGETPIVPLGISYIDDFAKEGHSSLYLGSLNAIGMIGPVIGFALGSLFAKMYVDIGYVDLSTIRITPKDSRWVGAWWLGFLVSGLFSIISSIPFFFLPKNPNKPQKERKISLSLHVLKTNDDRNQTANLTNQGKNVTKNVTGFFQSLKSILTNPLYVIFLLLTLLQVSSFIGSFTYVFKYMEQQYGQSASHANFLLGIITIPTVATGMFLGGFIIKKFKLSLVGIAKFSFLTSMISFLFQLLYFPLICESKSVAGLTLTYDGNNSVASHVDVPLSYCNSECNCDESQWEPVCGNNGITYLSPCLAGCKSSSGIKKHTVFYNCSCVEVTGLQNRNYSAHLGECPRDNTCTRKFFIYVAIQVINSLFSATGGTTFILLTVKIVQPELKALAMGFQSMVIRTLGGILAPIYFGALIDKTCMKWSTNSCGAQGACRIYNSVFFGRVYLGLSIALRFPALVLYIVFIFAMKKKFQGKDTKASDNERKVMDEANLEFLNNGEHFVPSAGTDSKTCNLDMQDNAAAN

[14] = tested on: UDP-glucuronosyltransferases (UGTs); assay: Drug metabolism assessed as human UGT-mediated metabolism by measuring intrinsic clearance; type: ADME, protein assay
[15] = target: Multidrug and toxin extrusion protein 1 (Homo sapiens, UniProt Q96FL8); assay: Inhibition of MATE1 (unknown origin); type: ADME
Sequence of Multidrug and toxin extrusion protein 1 (Q96FL8 whole entry): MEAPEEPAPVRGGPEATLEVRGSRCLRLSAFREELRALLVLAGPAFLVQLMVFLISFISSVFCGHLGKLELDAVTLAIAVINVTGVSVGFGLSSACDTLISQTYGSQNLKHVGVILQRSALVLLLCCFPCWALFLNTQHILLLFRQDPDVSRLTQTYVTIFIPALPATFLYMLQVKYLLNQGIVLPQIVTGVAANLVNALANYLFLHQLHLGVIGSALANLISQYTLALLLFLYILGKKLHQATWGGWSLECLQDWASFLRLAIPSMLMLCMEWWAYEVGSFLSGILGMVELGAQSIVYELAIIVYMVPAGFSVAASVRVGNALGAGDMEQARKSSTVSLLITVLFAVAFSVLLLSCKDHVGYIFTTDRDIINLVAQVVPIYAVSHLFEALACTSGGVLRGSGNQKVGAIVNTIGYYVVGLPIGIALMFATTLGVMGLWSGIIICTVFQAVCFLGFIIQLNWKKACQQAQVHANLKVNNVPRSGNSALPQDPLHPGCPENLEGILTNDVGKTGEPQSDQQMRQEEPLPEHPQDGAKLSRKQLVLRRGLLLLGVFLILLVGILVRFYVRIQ

[16] = Lipophilicity, logD of the compound at pH 7.4; type: physicochemical; conditions: buffer
[17] = Retention time in human plasma by LC-MS/MS analysis; type: ADME, cell-free
[18] = target: UGT1A3 (Homo sapiens, UniProt P35503); assay: Inhibition of human UGT1A3 assessed as residual enzyme activity at 10 uM relative to control; type: ADME; conditions: read-out: Activity
Sequence of UGT1A3 (P35503 whole entry): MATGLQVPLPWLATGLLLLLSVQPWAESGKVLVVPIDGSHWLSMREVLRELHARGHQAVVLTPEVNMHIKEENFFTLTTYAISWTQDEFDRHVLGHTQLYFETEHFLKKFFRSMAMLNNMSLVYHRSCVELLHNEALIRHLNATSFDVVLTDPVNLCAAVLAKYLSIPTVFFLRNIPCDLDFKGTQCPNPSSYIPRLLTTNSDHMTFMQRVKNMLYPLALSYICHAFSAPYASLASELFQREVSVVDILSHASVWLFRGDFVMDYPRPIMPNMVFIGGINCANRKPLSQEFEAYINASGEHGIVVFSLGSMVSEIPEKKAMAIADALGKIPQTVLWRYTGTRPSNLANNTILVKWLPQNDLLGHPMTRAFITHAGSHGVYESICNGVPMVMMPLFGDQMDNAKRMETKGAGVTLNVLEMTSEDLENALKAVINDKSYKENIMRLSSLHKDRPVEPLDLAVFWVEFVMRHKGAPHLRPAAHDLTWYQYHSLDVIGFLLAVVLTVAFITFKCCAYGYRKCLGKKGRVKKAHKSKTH

[19] = target: T1, Amine oxidase [flavin-containing] B; assay: Inhibition of monoamino oxidase B (unknown origin) at 10 uM
[20] = Half life in mouse hepatocytes; type: ADME, cell-based, Hepatocyte; outline: as §1
[21] = Permeability at pH 7.4 by PAMPA; type: ADME; conditions: read-out: permeability
[22] = Intrinsic clearance in mouse hepatocytes; type: ADME, cell-based, Hepatocyte
[23] = Protein binding in mouse plasma assessed as bound fraction; type: ADME, cell-free
Outline: (§2)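 Binding measured in 100% plasma; reported as fraction bound.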

[24] = Intrinsic clearance in human hepatocytes; type: ADME, cell-based, Hepatocyte
[25] = Inhibition of adenosine transporter (unknown origin) at 10 uM; type: ADME; conditions: human
[26] = Protein binding in human plasma assessed as bound fraction; type: ADME, cell-free; conditions: read-out: PPB (converted); outline: as §2
[27] = target: Broad substrate specificity ATP-binding cassette transporter ABCG2 (Homo sapiens, UniProt Q9UNQ0); assay: Inhibition of BCRP (unknown origin); type: ADME
Sequence of Broad substrate specificity ATP-binding cassette transporter ABCG2 (Q9UNQ0 whole entry): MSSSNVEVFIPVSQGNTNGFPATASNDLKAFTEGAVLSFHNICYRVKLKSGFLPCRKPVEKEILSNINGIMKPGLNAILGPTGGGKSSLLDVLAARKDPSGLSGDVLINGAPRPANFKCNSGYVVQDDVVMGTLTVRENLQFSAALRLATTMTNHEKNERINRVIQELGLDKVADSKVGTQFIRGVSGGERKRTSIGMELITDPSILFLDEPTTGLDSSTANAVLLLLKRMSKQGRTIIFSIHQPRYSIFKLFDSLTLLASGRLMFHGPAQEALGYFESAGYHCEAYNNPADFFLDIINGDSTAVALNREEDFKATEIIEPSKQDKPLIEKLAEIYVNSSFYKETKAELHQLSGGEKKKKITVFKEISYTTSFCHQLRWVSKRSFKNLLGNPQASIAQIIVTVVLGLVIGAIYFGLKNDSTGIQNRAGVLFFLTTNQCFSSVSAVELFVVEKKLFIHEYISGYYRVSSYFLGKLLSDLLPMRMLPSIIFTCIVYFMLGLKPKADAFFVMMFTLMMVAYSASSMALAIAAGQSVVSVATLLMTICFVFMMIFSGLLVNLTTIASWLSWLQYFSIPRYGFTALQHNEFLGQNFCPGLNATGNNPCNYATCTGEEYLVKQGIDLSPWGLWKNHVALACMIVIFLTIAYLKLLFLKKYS

[28] = target: Solute carrier organic anion transporter family member 1B1 (Homo sapiens, UniProt Q9Y6L6); assay: Inhibition of OATP1B1 (unknown origin); type: ADME
Sequence of Solute carrier organic anion transporter family member 1B1 (Q9Y6L6 whole entry): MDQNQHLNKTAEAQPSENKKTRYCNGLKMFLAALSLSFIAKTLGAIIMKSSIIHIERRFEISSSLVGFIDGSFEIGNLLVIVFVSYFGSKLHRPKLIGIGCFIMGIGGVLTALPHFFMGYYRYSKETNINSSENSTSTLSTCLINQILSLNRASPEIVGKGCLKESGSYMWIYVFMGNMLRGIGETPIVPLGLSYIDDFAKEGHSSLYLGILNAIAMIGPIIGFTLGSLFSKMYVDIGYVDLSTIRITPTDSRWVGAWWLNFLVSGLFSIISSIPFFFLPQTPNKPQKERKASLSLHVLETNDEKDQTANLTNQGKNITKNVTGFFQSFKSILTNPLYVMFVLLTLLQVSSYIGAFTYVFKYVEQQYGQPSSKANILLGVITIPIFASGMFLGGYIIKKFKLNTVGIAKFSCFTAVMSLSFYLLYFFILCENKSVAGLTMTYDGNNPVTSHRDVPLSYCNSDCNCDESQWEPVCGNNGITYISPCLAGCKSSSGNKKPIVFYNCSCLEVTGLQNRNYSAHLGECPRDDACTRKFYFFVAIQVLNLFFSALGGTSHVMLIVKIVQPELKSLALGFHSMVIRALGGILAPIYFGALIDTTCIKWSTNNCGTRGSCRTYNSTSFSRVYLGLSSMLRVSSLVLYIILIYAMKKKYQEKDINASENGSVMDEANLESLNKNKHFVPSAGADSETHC

[29] = Retention time in beta-naphthoflavone/phenobarbital-induced rat liver S9 fraction at 100 ug/ml in presence of NADPH by LC-MS/MS analysis; type: ADME, subcellular

CCS(=O)(=O)c1ccc2oc(-c3ccc4c(c3)C=C[C@H](O)[C@H]4O)nc2c1
half-life [1]: 85 min | microsomal CLint [2]: < 10 µL/min/mg | IC50 [3]: 3.9 µM | half-life [4]: > 138 min | IC50 [5]: 4 µM | microsomal CLint [6]: 35 µL/min/mg | CL [7]: < 2.9 µL/min/pmol | activity at 10 µM [8]: 12% | half-life [9]: 39 min | Retention time [10]: 26.7 min | Drug uptake [11]: Metabolite_Detected | solubility kinetic [12]: 96 µM (≈ 35.7 µg/mL) | inhibition (INH) [13]: Active | CL [14]: < 5.8 µL/min/pmol | IC50 [15]: 10 µM | logD [16]: 2.04 | Retention_time [17]: 8.1 min | activity at 10 µM [18]: 62% | inhibition (INH) [19]: Active | half-life [20]: 7 min | Papp [21]: 33.3 ×10⁻⁶ cm/s | CLH [22]: 98 µL/min/mg | PPB [23]: Not Active | CLH [24]: 8 µL/min/mg | inhibition (INH) [25]: Active | fraction unbound [26]: 0.363 | inhibition (INH) [27]: Active | inhibition (INH) [28]: Active | Retention_time [29]: 8.2 min
